Screens: PubChem, several laboratories
A selection: hits, their analogues and other compounds. The true share with any hit is near 2.6%.
Lipid droplet = modulators of hepatic lipid droplet formation; AML12 mouse hepatocytes, oleate lipid droplets, BODIPY imaging; inhibition, % at 6.5 µM; AID 1656; 0.4% of 240,000 active;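 active means lipid droplet intensity inhibited by at least 50%, with more than 500 cells counted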
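Assay system: AML12 mouse liver cells | Compound dosing: One dose, 6.5 µM compound | Read-out basis: Droplet intensity reduction, % inhibition | Measured by: Fluorescence imaging, 20x objective, two fields per well | Schedule: Overnight treatment with compound plus oleate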
MEKK2 WT-MEK5 = raises or lowers MEK5 binding to wildtype human MEKK2 PB1 domain; AID 1531; 1.1% of 290,000 active; Q9Y2U5; bead flow cytometry, Alexa488-MEK5 binding to MEKK2 WT; actives lie on both sides; binding response (% of control), % at 10 µM; in the data active means binding response below about 67% or above about 130%
MEKK2mut PB1 HTS = signal of MEK5 binding to mutant human MEKK2 PB1 domain; bead flow cytometry, Alexa488-MEK5 binding to MEKK2 mutant; percent response, % at 10 µM; 0.35% of 290,000 active; AID 1530; in the data active means percent response above about 24%, passing the limit was not always enough
MEKK3 PB1 HTS = raises or lowers MEK5 binding to the human MEKK3 PB1 domain. Q99759. bead-based flow cytometry, Alexa488-MEK5 binding to MEKK3; actives lie on both sides; 0 = blocked by unlabeled MEK5, 100 = vehicle. binding response (% of control), % at 10 µM. 1.4% of 290,000 active. AID 1529;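 active means binding response more than 3 SD above or below the average of its plate-row segment, actives on both sides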;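 further: Alexa488 bead fluorescence after subtracting the streptavidin-only scavenger bead signal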
Target sequence (Q99759 whole entry, looked up, the tested form may be a part): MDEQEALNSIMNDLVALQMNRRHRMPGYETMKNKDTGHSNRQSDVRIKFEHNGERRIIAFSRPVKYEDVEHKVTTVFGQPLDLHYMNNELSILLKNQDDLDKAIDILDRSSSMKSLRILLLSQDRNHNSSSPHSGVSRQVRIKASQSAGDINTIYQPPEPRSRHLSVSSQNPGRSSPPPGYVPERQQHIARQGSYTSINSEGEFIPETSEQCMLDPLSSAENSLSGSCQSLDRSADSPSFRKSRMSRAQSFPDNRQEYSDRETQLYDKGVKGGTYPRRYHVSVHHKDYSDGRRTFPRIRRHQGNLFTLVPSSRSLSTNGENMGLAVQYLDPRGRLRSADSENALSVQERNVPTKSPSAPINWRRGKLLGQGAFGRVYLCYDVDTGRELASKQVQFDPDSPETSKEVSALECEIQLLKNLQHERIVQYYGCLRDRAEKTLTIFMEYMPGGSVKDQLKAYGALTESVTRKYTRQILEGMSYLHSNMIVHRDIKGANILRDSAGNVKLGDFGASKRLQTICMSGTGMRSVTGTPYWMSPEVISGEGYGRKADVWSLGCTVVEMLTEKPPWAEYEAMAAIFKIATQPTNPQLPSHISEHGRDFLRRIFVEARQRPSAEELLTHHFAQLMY
MEKK2wt confirm = raises or lowers MEK5 binding to wildtype human MEKK2, retest | binding response (% of control), % at 10 µM | 2.4% of 5,900 active | bead flow cytometry, Alexa488-MEK5 binding to MEKK2 WT; actives lie on both sides | AID 1892 | shares compounds with MEKK3 PB1 HTS; in the data active means binding response below about 16% or above about 210%; inactive means in between
MEKK2mut-MEK5 = signal of MEK5 binding to mutant human MEKK2, retest | 2% of 5,900 active | shares compounds with MEKK3 PB1 HTS | bead flow cytometry, Alexa488-MEK5 binding to MEKK2 mutant | percent response, % at 10 µM; in the data active means percent response mostly above about 71%, no sharp cut-off; inactive means mostly below about 38%;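 further: higher means compound restores mutant binding toward wildtype level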
MEKK3 confirm = confirmation of inhibitors of MEK5 binding to human MEKK3; 1.8% of 5,900 active; shares compounds with MEKK3 PB1 HTS; bead flow cytometry, Alexa488-MEK5 binding to MEKK3; active compounds read low; binding response (% of control), % at 10 µM;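 active means binding response below 72% of control, or above a set upper limit, though filed actives all read lower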;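 further: 100% = DMSO only wells and 0% = binding blocked by excess unlabeled MEK5; lower values mean stronger disruption of MEK5 binding to MEKK3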
* hit, by the source's call; · = not tested or not shown; [ ] = dose if it differs, or a comment.

SMILES	Lipid droplet	MEKK2 WT-MEK5	MEKK2mut PB1 HTS	MEKK3 PB1 HTS	MEKK2wt confirm	MEKK2mut-MEK5	MEKK3 confirm
CCN(CC)CCN(C(=O)c1ccc(S(=O)(=O)N2CCCC2)cc1)c1nc2cc(C)cc(C)c2s1	-1	142*	21	105	135	12	101
C=CCNC(=S)NNc1nc2c(c(=O)[nH]1)C1(CCCC1)Cc1ccccc1-2	26	108	0	142*	102	-3	102
O=C(Cc1nnc(NC(=O)c2cccc([N+](=O)[O-])c2)s1)NCc1ccccc1	-2	100	0	98	·	·	·
COc1ccc(-c2nsc3c(N4CCCC4)ncnc23)cc1	·	-2.0*[inhibitor]	-15	-1.0*[inhibitor]	98	-2	98
COc1ccc(Cn2c(-c3ccc(Br)cc3)c[n+]3ccccc23)cc1	-1	140*	36	110	118	11	106
O=C(Cc1nc2ccccc2[nH]1)c1ccc(Cl)cc1	-4	99	-2	104	·	·	·
Cc1ccc(C(C(=O)NC2CCCC2)N(C(=O)CNC(=O)c2cccs2)c2cccnc2)o1 (stereo not drawn)	-6	106	4	71*[inhibitor]	102	2	104
O=C(NNc1ccc(Cl)cc1)c1sccc1Cl	-5	94	-7	94	·	·	·
C/C(=N\N=C\c1ccc(N(C)C)cc1)c1cccc([N+](=O)[O-])c1	-5	99	-1	73*[inhibitor]	104	11	108
COc1ccc(/C=C/C(=O)C2CC2)cc1COc1cccc(C)c1C	-21	110	7	104	·	·	·
CNC(=S)NCc1ccc(OC)cc1	2	94	-1	55*[inhibitor]	104	-1	101
Cc1cc(SCC(=O)c2ccc(O)c(O)c2)nc2ccccc12	-5	88	-6	99	·	·	·
O=C(Nc1ccc2c(c1)nc1n2CCN(Cc2ccccc2)C1)c1cccs1	37	3.0*[inhibitor]	1	100	100	-3	103
CN(C)S(=O)(=O)N(CCN1CCOCC1)Cc1ccccc1F	3	112	24*	105	99	0	97
CN(C)c1ccc(/C=N/NC(=O)c2ccco2)cc1	-2	111	1	130*	102	6	104
CCN(CCNC(=O)C1CCCN(Cc2nc(-c3ccc(OC)cc3)oc2C)C1)c1ccccc1 (stereo not drawn)	·	134	12	106	·	·	·
CCCCSc1cc(=O)[nH]c(N)n1	-3	81	-20	70*[inhibitor]	101	-4	106
O=C(/C(=N\Nc1ccccc1)Sc1nnnn1-c1ccccc1)c1ccccc1	0	106	-1	138*	99	-5	102
COc1ccc(Cn2c(SCc3ccc(C)cc3)nc3cc(OC)c(OC)cc3c2=N)cc1Cl	-16	212*	71*	102	208*	80*	102
Cc1ccccc1C(=O)Nc1ccccc1C(=O)N1CCC(C)CC1	-27	96	-1	99	·	·	·
CC(C)(C)NC(=O)/C(=C\C=C\c1ccccc1)NC(=O)c1ccc([N+](=O)[O-])cc1	-9	95	-2	99	·	·	·
COC(=O)CCC(=O)OC1(C)C(=O)C2=CN(Cc3ccc(OC)cc3)C(c3ccc(OC)cc3)=CC2=C(Br)C1=O (stereo not drawn)	·	·	11	59	·	·	·
O=C(Nc1cccc(S(=O)(=O)N2CCOCC2)c1)[C@@H]1CCCN1S(=O)(=O)c1ccc(Cl)cc1	0	111	1	153*	109	15	107
Cn1cccc1CC(=O)NNC(=S)Nc1ccc(F)cc1	7	105	-1	104	·	·	·
COc1ccc(N2CCC(CNC(=O)Nc3ccc(Cl)cc3)C2)cc1 (stereo not drawn)	-2	142	7	141*	106	2	100
CC1CCCC(NS(=O)(=O)c2ccc3c(c2)OCCO3)C1C (stereo not drawn)	·	106	4	106	·	·	·
COc1ccc(SC[C@H](Cc2ccccc2)N2CCN(C)CCC2=O)cc1	4	143*	4	120	117	20	107
CC(=O)NCCNc1ccc([N+](=O)[O-])cn1	9	100	-1	99	·	·	·
CC(C)CCOc1cccc(OCC(=O)O)c1	-2	96	1	183*	107	4	105
CC(C)C1Cc2c(C#N)c(N)sc(=S)c2CO1 (stereo not drawn)	2	48*[inhibitor]	-5	85	74	-12	96
